ChEMBL document CHEMBL1165947, “Synthesis and antitumor activity of 2,5-bis(3'-indolyl)-furans and 3,5-bis(3'-indolyl)-isoxazoles, nortopsentin analogues” (Bioorg Med Chem, 2010)
≈ marks a conversion by molar mass, not a printed value.

Key:
[1] = Cytotoxicity against human PC3M cells after 4 days by modified propidium iodide staining-based fluorescence assay; assay type: functional, cell-based; conditions: PC-3M, 96 h
In short: (§1)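 Cells cultured in RPMI 1640 with 10% fetal calf serum and 0.1 mg/mL gentamicin at 37 °C, 5% CO2. Cells from exponential cultures were trypsinized and plated at 4.000-20.000 cells/well by line. After 24 h recovery, compounds were added at five log-spaced concentrations (highest 100 μg/mL) for 4 days. Proliferation was read as DNA content with aqueous propidium iodide (7 μg/ml), fluorescence ex 530/em 620 nm. Points were run in triplicate.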

[2] = Cytotoxicity against human LXFA 526L cells after 4 days by modified propidium iodide staining-based fluorescence assay; assay type: functional, cell-based; conditions: 96 h; in short: as §1
A549 [3] = assay: Cytotoxicity against human A549 cells after 4 days by modified propidium iodide staining-based fluorescence assay; assay type: functional, cell-based; conditions: A549, 96 h; in short: as §1
T47D = assay: Growth inhibition of human T47D cells; assay type: functional
In short: (§2)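 Values come from the NCI in vitro disease-oriented human tumor cell screen. GI50 is the concentration giving 50% growth inhibition of tumor cells; pGI50 is its −log molar form.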

786-0 = assay: Growth inhibition of human 786-0 cells; assay type: functional
[4] = Cytotoxicity against human 1781L cells after 4 days by modified propidium iodide staining-based fluorescence assay; assay type: functional, cell-based; conditions: 96 h; in short: as §1
[5] = Cytotoxicity against human MEXF 520L cells after 4 days by modified propidium iodide staining-based fluorescence assay; assay type: functional, cell-based; conditions: 96 h; in short: as §1
MCF7 = assay: Growth inhibition of human MCF7 cells; assay type: functional; in short: as §2
SNB-75 = assay: Growth inhibition of human SNB75 cells; assay type: functional; in short: as §2
U-251 = assay: Growth inhibition of human U251 cells; assay type: functional; in short: as §2
CWR22R = assay: Cytotoxicity against human 22Rv1 cells after 4 days by modified propidium iodide staining-based fluorescence assay; assay type: functional, cell-based; conditions: 22Rv1, 96 h; in short: as §1
KM12 = assay: Growth inhibition of human KM12 cells; assay type: functional
PANC-1 = assay: Cytotoxicity against human PANC1 cells after 4 days by modified propidium iodide staining-based fluorescence assay; assay type: functional, cell-based; conditions: PANC-1, 96 h; in short: as §1
NCI-H322M = assay: Growth inhibition of human NCI-H322M cells; assay type: functional; in short: as §2
DU-145 = assay: Growth inhibition of human DU145 cells; assay type: functional
[6] = Cytotoxicity against human MAXF 401NL cells after 4 days by modified propidium iodide staining-based fluorescence assay; assay type: functional, cell-based; conditions: 96 h; in short: as §1
OVCAR-3 [7] = assay: Growth inhibition of human OVCAR-3 cells; assay type: functional; in short: as §2
SR = assay: Growth inhibition of human SR cells; assay type: functional; in short: as §2
SK-MEL-28 = assay: Growth inhibition of human SK-MEL-28 cells; assay type: functional; in short: as §2
NCI-H226 = assay: Growth inhibition of human NCI-H226 cells; assay type: functional; in short: as §2
Malme-3M = assay: Growth inhibition of human MALME-3M cells; assay type: functional; in short: as §2
ACHN = assay: Growth inhibition of human ACHN cells; assay type: functional
[8] = Cytotoxicity against human BXF 1218L cells after 4 days by modified propidium iodide staining-based fluorescence assay; assay type: functional, cell-based; conditions: 96 h; in short: as §1
[9] = Cytotoxicity against human LXFL 1121L cells after 4 days by modified propidium iodide staining-based fluorescence assay; assay type: functional, cell-based; conditions: 96 h; in short: as §1
UACC-257 = assay: Growth inhibition of human UACC257 cells; assay type: functional; in short: as §2
NCI-H460 = assay: Cytotoxicity against human H460 cells after 4 days by modified propidium iodide staining-based fluorescence assay; assay type: functional, cell-based; conditions: NCI-H460, 96 h; in short: as §1
NCI/ADR-RES = assay: Growth inhibition of human NCI/ADR-RES cells; assay type: functional; in short: as §2
UACC-62 = assay: Growth inhibition of human UACC62 cells; assay type: functional; in short: as §2
HCT-15 = assay: Growth inhibition of human HCT15 cells; assay type: functional
K562 = assay: Growth inhibition of human K562 cells; assay type: functional
OVCAR-4 = assay: Growth inhibition of human OVCAR4 cells; assay type: functional; in short: as §2
A549 [10] = assay: Growth inhibition of human A549 cells; assay type: functional
[11] = Cytotoxicity against human LXFA 629L cells after 4 days by modified propidium iodide staining-based fluorescence assay; assay type: functional, cell-based; conditions: 96 h; in short: as §1
MOLT-4 = assay: Growth inhibition of human MOLT4 cells; assay type: functional; in short: as §2
SW-620 = assay: Growth inhibition of human SW620 cells; assay type: functional; in short: as §2
A498 = assay: Growth inhibition of human A498 cells; assay type: functional
CAKI-1 = assay: Growth inhibition of human Caki1 cells; assay type: functional
HT-29 = assay: Growth inhibition of human HT-29 cells; assay type: functional
[12] = Cytotoxicity against human LXFA 289L cells after 4 days by modified propidium iodide staining-based fluorescence assay; assay type: functional, cell-based; conditions: 96 h; in short: as §1
HOP-62 = assay: Growth inhibition of human HOP62 cells; assay type: functional
SK-MEL-2 = assay: Growth inhibition of human SK-MEL-2 cells; assay type: functional; in short: as §2
OVCAR-3 [13] = assay: Cytotoxicity against human OVCAR-3 cells after 4 days by modified propidium iodide staining-based fluorescence assay; assay type: functional, cell-based; conditions: OVCAR-3, 96 h; in short: as §1

Compound: COc1ccc2c(c1)c(-c1ccc(-c3cn(C)c4ccc(OC)cc34)o1)cn2C
- IC50 [1]: 4.1 µg/mL (≈ 10.6 µM)
- IC50 [2]: 5.8 µg/mL (≈ 15 µM)
- IC50 (A549 [3]): 9.6 µg/mL (≈ 24.8 µM)
- GI50 (T47D): 2.72 µM
- GI50 (786-0): > 100 µM
- IC50 [4]: 22 µg/mL (≈ 56.9 µM)
- IC50 [5]: 6.4 µg/mL (≈ 16.6 µM)
- GI50 (MCF7): 17.3 µM
- GI50 (SNB-75): 13.6 µM
- GI50 (U-251): 3.66 µM
- IC50 (CWR22R): 33.7 µg/mL (≈ 87.2 µM)
- GI50 (KM12): 2.73 µM
- IC50 (PANC-1): 6.4 µg/mL (≈ 16.6 µM)
- GI50 (NCI-H322M): > 100 µM
- GI50 (DU-145): > 100 µM
- IC50 [6]: 8.1 µg/mL (≈ 21 µM)
- GI50 (OVCAR-3 [7]): 8.51 µM
- GI50 (SR): 1.63 µM
- GI50 (SK-MEL-28): 14 µM
- GI50 (NCI-H226): 23.6 µM
- GI50 (Malme-3M): 52.8 µM
- GI50 (ACHN): 3.74 µM
- IC50 [8]: 15.7 µg/mL (≈ 40.6 µM)
- IC50 [9]: 43.4 µg/mL (≈ 112 µM)
- GI50 (UACC-257): 27 µM
- IC50 (NCI-H460): 22.2 µg/mL (≈ 57.4 µM)
- GI50 (NCI/ADR-RES): 2.37 µM
- GI50 (UACC-62): 3.81 µM
- GI50 (HCT-15): 4.22 µM
- GI50 (K562): 2.86 µM
- GI50 (OVCAR-4): 2.06 µM
- GI50 (A549 [10]): 18.4 µM
- IC50 [11]: 4.1 µg/mL (≈ 10.6 µM)
- GI50 (MOLT-4): > 100 µM
- GI50 (SW-620): 4.55 µM
- GI50 (A498): > 100 µM
- GI50 (CAKI-1): 17.1 µM
- GI50 (HT-29): 22 µM
- IC50 [12]: > 100 µg/mL
- GI50 (HOP-62): > 100 µM
- GI50 (SK-MEL-2): 2.13 µM
- IC50 (OVCAR-3 [13]): 4.2 µg/mL (≈ 10.9 µM)
